The record followed here is BindingDB's records for doi:10.1016/j.ejmech.2009.05.023 (Sun Yat-Sen University, 2009).

This assay concerns the target T1, Polyphenol oxidase 2 (Agaricus bisporus, UniProt O42713).
T1 sequence (O42713 whole entry): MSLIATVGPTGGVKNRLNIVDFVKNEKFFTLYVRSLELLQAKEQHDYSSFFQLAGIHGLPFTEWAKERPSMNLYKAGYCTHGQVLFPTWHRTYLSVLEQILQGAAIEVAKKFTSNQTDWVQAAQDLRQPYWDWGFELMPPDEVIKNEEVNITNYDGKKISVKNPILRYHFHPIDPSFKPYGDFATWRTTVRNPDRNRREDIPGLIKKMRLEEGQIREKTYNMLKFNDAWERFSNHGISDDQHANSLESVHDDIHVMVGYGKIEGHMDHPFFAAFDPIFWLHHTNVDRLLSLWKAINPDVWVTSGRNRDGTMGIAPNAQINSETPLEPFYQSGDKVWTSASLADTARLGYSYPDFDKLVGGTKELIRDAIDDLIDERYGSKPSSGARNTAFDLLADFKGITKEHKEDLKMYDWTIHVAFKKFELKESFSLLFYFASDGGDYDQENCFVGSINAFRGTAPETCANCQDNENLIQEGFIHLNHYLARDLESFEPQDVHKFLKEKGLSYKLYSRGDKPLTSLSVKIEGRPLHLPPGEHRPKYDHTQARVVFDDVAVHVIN
As to the kind of experiment: Inhibition of mushroom tyrosinase. The essentials: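 Mushroom tyrosinase diphenolase assay: 1 mL reaction with 0.5 mM L-DOPA in 50 mM sodium phosphate buffer, pH 6.8, enzyme final 0.5 mg/mL, 25 °C. Compounds dissolved in DMSO (2.0% final); DMSO-only controls run. Dopachrome formation followed at 475 nm for 1 min. IC50 interpolated from dose–response curves; means of three experiments.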

SMILES strings stand for the structures. Where only a bound is given, the exact number is not on record here.

The compound `COCCOCCOc1ccc(Cc2c(O)[nH]c(=O)[nH]c2=O)cc1` [5-(4-(2-(2-Methoxyethoxy)ethoxy)benzyl)pyrimidine-2,4,6(1H,3H,5H)trione] gave an IC50 greater than 200 µM.
Compound `O=c1[nH]c(O)c(Cc2ccc(OCCO)cc2)c(=O)[nH]1` [5-(4-(2-Hydroxyethoxy)benzyl)pyrimidine-2,4,6(1H,3H,5H)-trione] had an IC50 greater than 200 µM.
The compound `Oc1cc(O)nc(S)n1` [Thiobarbituric] yielded a concentration for half-maximal inhibition (IC50) greater than 200 µM.
`CCCCOCCOc1ccc(Cc2c(O)[nH]c(=O)[nH]c2=O)cc1` [5-(4-(2-Butoxyethoxy)benzyl)pyrimidine-2,4,6(1H,3H,5H)-trione] returned an IC50 greater than 200 µM.
`O=c1cc(O)[nH]c(=O)[nH]1` [Barbituric acid] came in with an IC50 greater than 200 µM.
With `COCCCCOc1ccc(Cc2c(O)[nH]c(=S)[nH]c2=O)cc1` [5-(4-(4-Methoxybutoxy)benzyl)-2-thioxodihydropyrimidine-4,6(1H,5H)-dione], the IC50 was greater than 200 µM.
To `O=c1[nH]c(O)c(Cc2ccc(O)cc2)c(=O)[nH]1` [5-(4-Hydroxybenzyl)pyrimidine-2,4,6(1H,3H,5H)-trione] belongs greater than 200 µM.
`COCCOc1ccc(Cc2c(O)[nH]c(=O)[nH]c2=O)cc1` [5-(4-(2-Methoxyethoxy)benzyl)pyrimidine-2,4,6(1H,3H,5H)-trione] gave an IC50 greater than 200 µM.
